In brackets after ≈: the same amount, converted by molar mass. Activity calls are given as the source filed them. The rule behind the calls is not given here.
Legend:
Bacillus subtilis [1] = experiment: Antibacterial activity against Bacillus subtilis NCIM 2063 by standard agar method; format: functional
How it was run: (§1)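 MIC determined by standard agar method, with dimethyl sulfoxide as solvent control.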

Staphylococcus aureus [2] = experiment: Antibacterial activity against Staphylococcus aureus NCIM 2901 by standard agar method; format: functional; how it was run: as §1
Pseudomonas aeruginosa [3] = experiment: Antibacterial activity against Pseudomonas aeruginosa NCIM 2036 by standard agar method; format: functional; how it was run: as §1
Escherichia coli = experiment: Antibacterial activity against Escherichia coli NCIM 2256 by standard agar method; format: functional; how it was run: as §1
Aspergillus niger = experiment: Antifungal activity against Aspergillus niger NCIM 1196 by standard agar method; format: functional; how it was run: as §1
Candida albicans = experiment: Antifungal activity against Candida albicans NCIM 3471 by standard agar method; format: functional; how it was run: as §1
HeLa = experiment: Cytotoxicity against human HeLa cells up to 300 ug/ml after 72 hrs by MTT assay; format: cell-based
Leishmania donovani = experiment: Antileishmanial activity against Leishmania donovani NHOM/IN/80/DD8 promastigotes assessed as decrease in parasite growth after 72 hrs by MTT assay; format: functional, organism-based; conditions: NHOM/IN/80/DD8, 72 h
How it was run: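 Cultured promastigotes were used, and viability was read by a modified MTT assay, with formazan yield taken as proportional to metabolically active cells. IC50 is the concentration cutting cell growth by 50%, found by graphic interpolation.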

Bacillus subtilis [4] = experiment: Antibacterial activity against Bacillus subtilis NCIM 2063 up to 300 ug/ml by standard agar method; format: functional, organism-based
Pseudomonas aeruginosa [5] = experiment: Antibacterial activity against Pseudomonas aeruginosa NCIM 2036 up to 300 ug/ml by standard agar method; format: functional, organism-based
Staphylococcus aureus [6] = experiment: Antibacterial activity against Staphylococcus aureus NCIM 2901 up to 300 ug/ml by standard agar method; format: functional, organism-based

SMILES | MIC (Bacillus subtilis [1]) [µg/mL] | MIC (Staphylococcus aureus [2]) [µg/mL] | MIC (Pseudomonas aeruginosa [3]) [µg/mL] | MIC (Escherichia coli) [µg/mL] | MIC (Aspergillus niger) [µg/mL] | MIC (Candida albicans) [µg/mL] | Activity (HeLa) | IC50 (Leishmania donovani) [µM] | Activity (Bacillus subtilis [4]) | Activity (Pseudomonas aeruginosa [5]) | Activity (Staphylococcus aureus [6])
CC1(C)S[C@@H]2[C@H](NC(=O)[C@H](N)c3ccccc3)C(=O)N2[C@H]1C(=O)O [AMPICILLIN] | 250 (≈ 715 µM) | 250 (≈ 715 µM) | 100 (≈ 286 µM) | 100 (≈ 286 µM) | – | – | – | – | – | – | –
Clc1ccc(COC(Cn2ccnc2)c2ccc(Cl)cc2Cl)c(Cl)c1 (stereo unspecified) [MICONAZOLE] | – | – | – | – | 12.5 (≈ 30 µM) | 25 (≈ 60.1 µM) | – | – | – | – | –
COc1ccc(OC)c(/C=N/NC(=O)CN2CCc3sccc3C2)c1 | 100 (≈ 278 µM) | 75 (≈ 209 µM) | 250 (≈ 696 µM) | 125 (≈ 348 µM) | 150 (≈ 417 µM) | 25 (≈ 69.6 µM) | Non-toxic | 689 | – | – | –
N=C(N)c1ccc(OCCCCCOc2ccc(C(=N)N)cc2)cc1 [PENTAMIDINE] | – | – | – | – | – | – | – | 16.1 | – | – | –
O=C(CN1CCc2sccc2C1)N/N=C/c1c(Cl)cccc1Cl | 250 (≈ 679 µM) | 250 (≈ 679 µM) | 150 (≈ 407 µM) | 50 (≈ 136 µM) | 160 (≈ 434 µM) | 80 (≈ 217 µM) | Non-toxic | 645 | – | – | –
COc1ccc(/C=N/NC(=O)CN2CCc3sccc3C2)c(OC)c1 | 100 (≈ 278 µM) | 75 (≈ 209 µM) | 250 (≈ 696 µM) | 125 (≈ 348 µM) | 50 (≈ 139 µM) | 25 (≈ 69.6 µM) | Non-toxic | 737 | – | – | –
CN(C)c1ccc(/C=N/NC(=O)CN2CCc3sccc3C2)cc1 | – | 100 (≈ 292 µM) | – | 50 (≈ 146 µM) | 100 (≈ 292 µM) | 40 (≈ 117 µM) | Non-toxic | 274 | inactive | inactive | –
O=C(CN1CCc2sccc2C1)N/N=C/c1ccc(Cl)cc1 | 100 (≈ 300 µM) | 50 (≈ 150 µM) | 50 (≈ 150 µM) | 25 (≈ 74.9 µM) | 100 (≈ 300 µM) | 100 (≈ 300 µM) | Non-toxic | 738 | – | – | –
COc1ccc(/C=N/NC(=O)CN2CCc3sccc3C2)cc1OC | 150 (≈ 417 µM) | 150 (≈ 417 µM) | 200 (≈ 556 µM) | 150 (≈ 417 µM) | 12.5 (≈ 34.8 µM) | 37.5 (≈ 104 µM) | Non-toxic | 619 | – | – | –
O=C(O)c1cn(C2CC2)c2cc(N3CCNCC3)c(F)cc2c1=O [CIPROFLOXACIN] | – | 50 (≈ 151 µM) | – | 25 (≈ 75.4 µM) | – | – | – | – | – | – | –
O=C(CN1CCc2sccc2C1)N/N=C/c1ccc(O)c(O)c1 | – | – | 150 (≈ 453 µM) | 50 (≈ 151 µM) | 75 (≈ 226 µM) | 75 (≈ 226 µM) | Non-toxic | 672 | inactive | – | inactive
O=C(CN1CCc2sccc2C1)N/N=C/c1ccccc1Cl | 100 (≈ 300 µM) | 100 (≈ 300 µM) | 125 (≈ 374 µM) | 25 (≈ 74.9 µM) | 120 (≈ 359 µM) | 60 (≈ 180 µM) | Non-toxic | 296 | – | – | –
COc1cccc(N)c1/C=N/NC(=O)CN1CCc2sccc2C1 | – | 275 (≈ 798 µM) | – | 175 (≈ 508 µM) | 140 (≈ 406 µM) | 60 (≈ 174 µM) | Non-toxic | 722 | inactive | inactive | –
N#Cc1ccc(/C=N/NC(=O)CN2CCc3sccc3C2)cc1 | – | 250 (≈ 771 µM) | 150 (≈ 462 µM) | 100 (≈ 308 µM) | 140 (≈ 432 µM) | 80 (≈ 247 µM) | Non-toxic | 694 | inactive | – | –
OC(Cn1cncn1)(Cn1cncn1)c1ccc(F)cc1F [FLUCONAZOLE] | – | – | – | – | 10 (≈ 32.7 µM) | 5 (≈ 16.3 µM) | – | – | – | – | –
